The source of these data is ChEMBL document CHEMBL1157817, “2-aminoimidazole amino acids as inhibitors of the binuclear manganese metalloenzyme human arginase I” (J Med Chem, 2010).

Usually Ki stands for the equilibrium dissociation constant of an inhibitor or competing ligand from its target. One may read the IC50 as the concentration that inhibits the measured activity by half. For orientation: Kd means the constant that tells how readily two partners part at equilibrium.

SMILES strings stand for the structures. Active and inactive are the calls of the source. The rule behind the calls is not given here.

For assay [1], the target named is T1, Arginase-1 (Homo sapiens, UniProt P05089).
T1 sequence (P05089 whole entry): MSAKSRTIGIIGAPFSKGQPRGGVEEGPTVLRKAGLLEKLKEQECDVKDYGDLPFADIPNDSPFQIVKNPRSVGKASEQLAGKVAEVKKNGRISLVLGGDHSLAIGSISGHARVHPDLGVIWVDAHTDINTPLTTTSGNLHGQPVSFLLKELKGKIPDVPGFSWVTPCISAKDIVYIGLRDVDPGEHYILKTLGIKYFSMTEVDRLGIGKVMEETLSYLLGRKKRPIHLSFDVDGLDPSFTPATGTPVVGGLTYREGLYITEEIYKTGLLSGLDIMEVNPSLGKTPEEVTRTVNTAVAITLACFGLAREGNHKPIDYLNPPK
The assay is described as follows: Inhibition of human recombinant full length arginase 1 expressed in Escherichia coli BL21(DE3) by fixed point assay.

Assay [2] concerns the target T2, Nitric oxide synthase, inducible (Mus musculus, UniProt P29477).
T2 sequence (P29477 whole entry): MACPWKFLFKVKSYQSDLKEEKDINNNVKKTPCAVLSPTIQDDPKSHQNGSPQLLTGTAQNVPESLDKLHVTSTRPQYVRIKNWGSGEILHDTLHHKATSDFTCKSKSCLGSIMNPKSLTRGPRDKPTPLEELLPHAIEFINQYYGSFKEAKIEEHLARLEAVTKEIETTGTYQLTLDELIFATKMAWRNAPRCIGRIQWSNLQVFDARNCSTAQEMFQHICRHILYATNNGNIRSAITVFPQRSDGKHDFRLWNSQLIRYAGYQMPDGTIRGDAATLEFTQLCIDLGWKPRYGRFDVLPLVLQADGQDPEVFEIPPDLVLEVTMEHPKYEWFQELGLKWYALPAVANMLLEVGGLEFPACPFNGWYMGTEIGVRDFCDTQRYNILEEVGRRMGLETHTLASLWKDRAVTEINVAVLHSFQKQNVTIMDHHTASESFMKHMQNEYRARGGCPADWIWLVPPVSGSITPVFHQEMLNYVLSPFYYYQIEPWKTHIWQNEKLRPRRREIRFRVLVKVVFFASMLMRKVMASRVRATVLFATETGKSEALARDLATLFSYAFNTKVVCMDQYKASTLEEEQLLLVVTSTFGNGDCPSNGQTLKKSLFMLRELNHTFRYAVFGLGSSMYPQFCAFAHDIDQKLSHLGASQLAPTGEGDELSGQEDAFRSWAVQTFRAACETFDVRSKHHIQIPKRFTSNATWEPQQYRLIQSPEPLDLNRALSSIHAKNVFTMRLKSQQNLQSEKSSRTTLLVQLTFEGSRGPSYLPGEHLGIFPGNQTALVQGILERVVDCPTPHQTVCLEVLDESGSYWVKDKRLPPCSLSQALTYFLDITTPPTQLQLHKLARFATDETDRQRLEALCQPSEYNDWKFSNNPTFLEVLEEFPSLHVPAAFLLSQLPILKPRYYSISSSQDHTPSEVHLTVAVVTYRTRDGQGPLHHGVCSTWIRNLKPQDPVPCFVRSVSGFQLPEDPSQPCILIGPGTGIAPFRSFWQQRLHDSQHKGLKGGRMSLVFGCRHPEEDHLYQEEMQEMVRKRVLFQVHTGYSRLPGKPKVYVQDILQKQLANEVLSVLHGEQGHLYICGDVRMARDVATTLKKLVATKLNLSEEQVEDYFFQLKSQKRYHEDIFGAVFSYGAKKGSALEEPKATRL
The assay is described as follows: Inhibition of mouse recombinant iNOS.

The test system of assay [3] is Mus musculus. The assay is described as follows: Antiinflammatory activity in ovalbumin-sensitized and challenged BALB/c mouse model assessed as attenuation of methacholine-induced maximum total lung resistance at 85 ug/g administered via nebulization 24 hrs after ovalbumin challenge measured after 15 mins. The format is functional, organism-based. The procedure, abridged: (§1)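 Mice OVA-sensitized, then nebulized 6% OVA in PBS (or PBS alone) 25 min/day on days 14–20. Day 21, 24 h after last challenge: ketamine 50 mg/kg plus xylazine 10 mg/kg, intubated, ventilator-based resistance measured. Baseline resistance re-measured 15 min after drug. Then nebulized methacholine (0–100 mg/mL in PBS) dose-response via ventilator circuit. Maximum R and RN read; means ± SE, n = 12/group.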

In assay [4] the target is T1, Arginase-1. The assay is described as follows: Inhibition of human recombinant full length arginase 1 expressed in Escherichia coli BL21(DE3) by surface plasmon resonance assay. (Surface plasmon resonance follows binding to a sensor surface in real time, without labels.)
Assay [5] deals with Mus musculus. The assay is described as follows: Antiinflammatory activity in ovalbumin-sensitized and challenged BALB/c mouse model assessed as attenuation of methacholine-induced increase in central airways responsiveness at 85 ug/g administered via nebulization 24 hrs after ovalbumin challenge measured after 15 mins. Type of assay: functional, organism-based. In short, it runs like this: as §1

The target in the next assay is Nitric oxide synthase 1 (Rattus norvegicus, UniProt P29476). The assay is described as follows: Inhibition rat recombinant nNOS.
Sequence of Nitric oxide synthase 1 (P29476 whole entry): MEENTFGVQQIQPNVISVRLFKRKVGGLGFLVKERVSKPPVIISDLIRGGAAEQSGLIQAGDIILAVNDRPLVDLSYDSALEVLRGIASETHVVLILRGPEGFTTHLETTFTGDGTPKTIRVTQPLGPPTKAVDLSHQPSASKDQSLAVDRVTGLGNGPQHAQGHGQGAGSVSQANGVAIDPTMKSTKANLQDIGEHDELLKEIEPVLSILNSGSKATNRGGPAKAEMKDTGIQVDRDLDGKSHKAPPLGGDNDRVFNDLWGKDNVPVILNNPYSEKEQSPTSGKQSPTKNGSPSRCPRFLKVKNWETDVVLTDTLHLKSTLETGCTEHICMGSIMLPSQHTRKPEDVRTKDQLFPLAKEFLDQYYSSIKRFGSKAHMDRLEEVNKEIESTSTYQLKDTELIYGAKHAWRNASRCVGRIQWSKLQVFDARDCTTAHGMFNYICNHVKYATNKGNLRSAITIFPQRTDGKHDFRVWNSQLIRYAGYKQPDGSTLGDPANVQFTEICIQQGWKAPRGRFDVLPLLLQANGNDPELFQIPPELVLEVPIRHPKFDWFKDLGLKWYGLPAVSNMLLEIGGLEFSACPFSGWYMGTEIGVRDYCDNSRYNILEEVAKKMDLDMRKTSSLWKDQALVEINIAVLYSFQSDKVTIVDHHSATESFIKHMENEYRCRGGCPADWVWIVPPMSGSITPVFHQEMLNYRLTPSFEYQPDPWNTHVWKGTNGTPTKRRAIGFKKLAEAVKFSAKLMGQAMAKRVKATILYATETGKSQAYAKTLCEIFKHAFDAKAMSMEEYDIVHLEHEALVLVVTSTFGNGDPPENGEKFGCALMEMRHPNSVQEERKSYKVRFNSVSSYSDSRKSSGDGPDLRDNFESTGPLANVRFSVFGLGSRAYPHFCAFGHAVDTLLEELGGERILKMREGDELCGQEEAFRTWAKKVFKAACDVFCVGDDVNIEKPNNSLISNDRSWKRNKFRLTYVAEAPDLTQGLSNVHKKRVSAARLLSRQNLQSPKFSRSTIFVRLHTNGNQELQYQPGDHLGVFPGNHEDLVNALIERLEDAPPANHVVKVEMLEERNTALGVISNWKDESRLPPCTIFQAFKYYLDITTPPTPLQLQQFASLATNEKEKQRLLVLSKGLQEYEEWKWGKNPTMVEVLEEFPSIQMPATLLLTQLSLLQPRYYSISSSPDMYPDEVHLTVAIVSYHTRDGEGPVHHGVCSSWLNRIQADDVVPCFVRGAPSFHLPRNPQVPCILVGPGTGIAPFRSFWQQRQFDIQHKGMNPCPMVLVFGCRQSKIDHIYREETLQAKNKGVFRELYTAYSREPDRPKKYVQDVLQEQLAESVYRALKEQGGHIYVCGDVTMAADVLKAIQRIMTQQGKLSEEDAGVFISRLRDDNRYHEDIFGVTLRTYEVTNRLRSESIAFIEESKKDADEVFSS

For the compound `N[C@@H](CCCNc1ncc[nH]1)C(=O)O`, the inhibition constant (Ki) at Arginase-1 [1] is 500 µM.
For `Nc1nccn1CCC[C@H](N)C(=O)O`, the half-maximal inhibitory concentration (IC50) was determined as 480 µM in assay [2] and 135 µM on Nitric oxide synthase 1. The inhibitory constant (Ki) at Arginase-1 [1] is 4 µM. The inhibition result with Mus musculus [3] and in the assay on Mus musculus [5] was “Active” in each case. Moreover, the Kd at Arginase-1 [4] came out at 2 µM.
As to `Nc1ncc[nH]1`, on Arginase-1 [1], the inhibition constant Ki amounted to 3600 µM.
